Measured values published in ChEMBL document CHEMBL4270594, “Design, synthesis and pharmacological evaluation of new 3-(1H-benzimidazol-2-yl)quinolin-2(1H)-one derivatives as potential antitumor agents” (Eur J Med Chem, 2018).
The source made the active and inactive calls. No cut-off for these calls is given here.

Key:
[1] = test system: BEL-7404 tumor cell line; assay: Cytotoxicity against human Bel7404 cells after 48 hrs by MTT assay; assay type: functional, cell-based; conditions: BEL-7404, 48 h
Outline: (§1)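 MTT cytotoxicity assay run against HepG2 and BEL-7404 liver cancer, SK-OV-3 ovarian, NCI-H460 large-cell lung cancer and HL-7702 normal liver cells. 5-fluorouracil and cisplatin served as positive controls. IC50 is given as mean ± SD of three repeat experiments.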

[2] = test system: HepG2; assay: Cytotoxicity against human HepG2 cells after 48 hrs by MTT assay; assay type: functional, cell-based; conditions: HepG2, 48 h; outline: as §1
[3] = test system: L02; assay: Cytotoxicity against human HL-7702 cells after 48 hrs by MTT assay; assay type: cell-based; conditions: L02, 48 h; outline: as §1
[4] = test system: SK-OV-3; assay: Cytotoxicity against human SKOV3 cells after 48 hrs by MTT assay; assay type: functional, cell-based; conditions: SK-OV-3, 48 h; outline: as §1
[5] = test system: NCI-H460; assay: Cytotoxicity against human NCI-H460 cells after 48 hrs by MTT assay; assay type: functional, cell-based; conditions: NCI-H460, 48 h; outline: as §1
[6] = test system: BEL-7404 tumor cell line; assay: Antitumor activity against human Bel7404 cells xenografted in Balb/c nude mouse assessed as tumor growth inhibition at 25 mg/kg/2 days, ip for 20 days measured on day 21 post last dose relative to control; assay type: functional; conditions: BEL-7404, ip, read-out: TGI
[7] = test system: BEL-7404 tumor cell line; assay: Antitumor activity against human Bel7404 cells xenografted in Balb/c nude mouse assessed as relative tumor volume increment rate at 25 mg/kg/2 days, ip for 20 days measured on day 21 post last dose relative to control; assay type: functional
[8] = test system: HepG2; assay: Upregulation of p53 protein expression in human HepG2 cells at 10 uM after 12 hrs by Western blot analysis; assay type: functional, cell-based

SMILES	IC50 [1] [µM]	IC50 [2] [µM]	IC50 [3] [µM]	IC50 [4] [µM]	IC50 [5] [µM]	inhibition in vivo at 25 mg/kg [6] [%]	T/C [7] [%]	Activity [8]
Cc1cc2nc(-c3cc4ccccc4[nH]c3=O)[nH]c2cc1C	> 100	> 100	> 100	> 100	> 100	–	–	–
COc1ccc2[nH]c(=O)c(-c3nc4ccccc4[nH]3)cc2c1	> 100	> 100	> 100	> 100	> 100	–	–	–
Cc1ccc2[nH]c(=O)c(-c3nc4cc(Br)ccc4[nH]3)cc2c1	> 100	> 100	> 100	> 100	> 100	–	–	–
O=c1[nH]c2cc3c(cc2cc1-c1nc2cc([N+](=O)[O-])ccc2[nH]1)OCO3	> 100	> 100	> 100	> 100	> 100	–	–	–
Cc1ccc2[nH]c(=O)c(-c3nc4cc([N+](=O)[O-])ccc4[nH]3)cc2c1	> 100	> 100	> 100	> 100	> 100	–	–	–
COc1ccc2[nH]c(=O)c(-c3nc4cc([N+](=O)[O-])ccc4[nH]3)cc2c1	> 100	> 100	> 100	> 100	> 100	–	–	–
COc1ccc2[nH]c(=O)c(-c3nc4cc(Cl)ccc4[nH]3)cc2c1	> 100	> 100	> 100	> 100	> 100	–	–	–
COc1ccc2[nH]c(=O)c(-c3nc4cc(C)c(C)cc4[nH]3)cc2c1	> 100	> 100	> 100	> 100	> 100	–	–	–
Cc1cc2nc(-c3cc4cc5c(cc4[nH]c3=O)OCO5)[nH]c2cc1C	15.7	18.7	> 100	10.6	23.8	–	–	–
Cc1ccc2[nH]c(=O)c(-c3nc4cc(C)c(C)cc4[nH]3)cc2c1	> 100	> 100	> 100	> 100	> 100	–	–	–
COc1ccc2[nH]c(=O)c(-c3nc4cc(F)ccc4[nH]3)cc2c1	> 100	> 100	> 100	> 100	> 100	–	–	–
O=c1[nH]c2ccccc2cc1-c1nc2cc([N+](=O)[O-])ccc2[nH]1	> 100	> 100	> 100	> 100	> 100	–	–	–
COc1ccc2[nH]c(=O)c(-c3nc4cc(Br)ccc4[nH]3)cc2c1	> 100	> 100	> 100	> 100	> 100	–	–	–
O=c1[nH]cc(F)c(=O)[nH]1 [FLUOROURACIL]	40.2	–	–	–	–	34.5	56.1	–
O=c1[nH]c2cc3c(cc2cc1-c1nc2ccccc2[nH]1)OCO3	> 100	25.6	> 100	32.2	> 100	–	–	–
O=c1[nH]c2cc3c(cc2cc1-c1nc2cc(Br)ccc2[nH]1)OCO3	> 100	> 100	> 100	> 100	> 100	–	–	–
O=c1[nH]c2cc3c(cc2cc1-c1nc2cc(F)ccc2[nH]1)OCO3	10.3	12.4	> 100	> 100	> 100	–	–	–
Cc1ccc2[nH]c(=O)c(-c3nc4cc(F)ccc4[nH]3)cc2c1	> 100	> 100	> 100	> 100	> 100	–	–	–
O=c1[nH]c2ccccc2cc1-c1nc2cc(Br)ccc2[nH]1	14.5	10.8	> 100	11.4	16.8	–	–	–
Cc1ccc2[nH]c(=O)c(-c3nc4ccccc4[nH]3)cc2c1	> 100	> 100	> 100	> 100	> 100	–	–	–
O=c1[nH]c2ccccc2cc1-c1nc2ccccc2[nH]1	> 100	29.6	> 100	13.8	> 100	–	–	inactive
O=c1[nH]c2ccccc2cc1-c1nc2cc(F)ccc2[nH]1	27.4	15.2	> 100	18.3	24.2	–	–	–
Cc1ccc2[nH]c(=O)c(-c3nc4cc(Cl)ccc4[nH]3)cc2c1	39	26.6	> 100	33	36.5	–	–	–
